These results are taken from ChEMBL document CHEMBL1817591, “Novel benzofuroxan derivatives against multidrug-resistant Staphylococcus aureus strains: design using Topliss' decision tree, synthesis and biological assay” (2011).

In brackets after ≈: the same amount, converted by molar mass.

For test [1], the system named is Staphylococcus aureus. As to the kind of experiment: Antibacterial activity against vancomycin-intermediate Staphylococcus aureus VISA3 at 2 times MIC of multidrug-resistant Staphylococcus aureus 3SP/R33 after 18 hrs by serial broth microdilution method. Format: functional. As to conditions: VISA3, 18 h. The gist of the method:
(§1)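 Two-stage broth microdilution MIC in Tryptic Soy Broth, run in triplicate. Phase I used two-fold serial dilutions from DMSO/TSB 1:10 v/v stocks, with ampicillin and vancomycin as controls. The inoculum was 0.5 McFarland, diluted in saline and TSB. […] Phase II diluted a stock at twice the Phase I MIC across 11 columns.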

Test [2] deals with Staphylococcus aureus. Briefly: Antibacterial activity against multidrug-resistant Staphylococcus aureus 3SP/R33 after 18 hrs by serial broth microdilution method. Format: functional. The settings on record: 3SP/R33, 18 h. The gist of the method: as §1
Background: Broth dilution looks for growth in wells or tubes with falling amounts of substance.

Broadly, the MIC is the smallest concentration in the dilution series that meets the test's criterion for growth inhibition. In the case of `O=C(N/N=C/c1ccc2c(c1)no[n+]2[O-])c1ccc(Br)cc1`, the values for the MIC in test [1] and in test [2] were 18 µg/mL and 10 µg/mL (≈ 27.7 µM), respectively.

Turning to `O=C(N/N=C/c1ccc2c(c1)no[n+]2[O-])c1ccc(Cl)cc1`, the figures for the MIC in test [1] and in test [2] were 15.3 µg/mL and 10 µg/mL (≈ 31.6 µM), respectively.

For the compound `O=C(N/N=C/c1ccc2c(c1)no[n+]2[O-])c1ccc(Cl)c(Cl)c1`, the minimum inhibitory concentration (MIC) in test [1] is 11.8 µg/mL; in test [2], 7.5 µg/mL (≈ 21.4 µM).

As to `O=C(N/N=C/c1ccc2c(c1)no[n+]2[O-])c1ccc(C(F)(F)F)cc1`, the MIC in test [1] was 13.1 µg/mL; in test [2] it was 10 µg/mL (≈ 28.6 µM).

Regarding `O=C(N/N=C/c1ccc2c(c1)no[n+]2[O-])c1ccccc1`, the MIC in test [1] stood at 16.2 µg/mL; in test [2], 10 µg/mL (≈ 35.4 µM).

With `O=C(N/N=C/c1ccc2c(c1)no[n+]2[O-])c1ccc(Cl)cc1Cl`, the MIC in test [1] came to 17.7 µg/mL; in test [2], 15 µg/mL (≈ 42.7 µM).

On to `O=C(N/N=C/c1ccc2c(c1)no[n+]2[O-])c1ccc([N+](=O)[O-])c(C(F)(F)F)c1`, for which the figures for the MIC in test [1] and in test [2] were 11.4 µg/mL and 7.5 µg/mL (≈ 19 µM), respectively.

For the compound `O=C(N/N=C/c1ccc2c(c1)no[n+]2[O-])c1ccc([N+](=O)[O-])cc1`, the MIC came out at 21.9 µg/mL in test [1] and 15 µg/mL (≈ 45.8 µM) in test [2].
